Only some compounds are listed: those with a hit (about 3.5% of all), similar ones and a draw of the others.
ABCG2 inh = blocks JC-1 efflux by human ABCG2 transporter; Q9UNQ0; IgMXP3 cells, flow cytometry; inhibition, % at 6.6 µM; hit rate 0.1% among 190,000; AID 1325;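 active = inhibition above 80%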;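 also: 0% = DMSO and 100% = nicardipine control wells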
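Measure – % inhibition of efflux relative to nicardipine and DMSO · Test system – ABCG2 IgMXP3 and barcoded ABCB1 CCRF-Adr cell mix · Control set – nicardipine as high control, DMSO as low control · Compound – one concentration, 6.6 µM final · Signal – flow cytometry of retained JC-1 fluorescence · Timing – 10 min exposure at 25 °C with rotation, no wash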
MEKK2 mut-MEK5 = signal of MEK5 binding to mutant human MEKK2 PB1 domain. AID 1530. bead flow cytometry, Alexa488-MEK5 binding to MEKK2 mutant. hit rate 0.35% among 290,000. percent response, % at 10 µM; in the data active = percent response above about 24%, passing the limit was not always enough
WT yeast gro inh = growth inhibition of WT yeast, mitochondrial fusion screen | inhibition, % at 10 µM | mitochondrial fusion phenotypic screen, WT strain | hit rate 2.1% among 190,000; in the data active = inhibition above about 58%; tested in S. cerevisiae
MEKK2wt PB1 HTS = raises or lowers MEK5 binding to wildtype human MEKK2 PB1 domain | bead flow cytometry, Alexa488-MEK5 binding to MEKK2 WT; actives lie on both sides | binding response (% of control), % at 10 µM | hit rate 1.1% among 290,000 | AID 1531; in the data active = binding response below about 67% or above about 130%
ABCB1 inh = human ABCB1 inhibition, ABCG2 as counter-screen; hit rate 0.067% among 190,000; CCRF-Adr cells, JC-1 efflux, flow cytometry; AID 1326; inhibition, % at 6.6 µM; P08183; in the data active = inhibition above about 40%;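 also: 0% = vehicle and 100% = reference inhibitor; higher value means more JC-1 retained so stronger ABCB1 efflux block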
MEKK3 PB1 HTS = modulators (inhibitors or enhancers) of MEK5 binding to human MEKK3 PB1 domain; Q99759; bead-based flow cytometry, Alexa488-MEK5 binding to MEKK3; actives lie on both sides; 0 = blocked by unlabeled MEK5, 100 = vehicle; binding response (% of control), % at 10 µM; hit rate 1.4% among 290,000; AID 1529;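 active = binding response more than 3 SD above or below the average of its plate-row segment, actives on both sides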;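 also: Alexa488 bead fluorescence after subtracting the streptavidin-only scavenger bead signal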
Target sequence (Q99759 whole entry, looked up, the tested form may be a part): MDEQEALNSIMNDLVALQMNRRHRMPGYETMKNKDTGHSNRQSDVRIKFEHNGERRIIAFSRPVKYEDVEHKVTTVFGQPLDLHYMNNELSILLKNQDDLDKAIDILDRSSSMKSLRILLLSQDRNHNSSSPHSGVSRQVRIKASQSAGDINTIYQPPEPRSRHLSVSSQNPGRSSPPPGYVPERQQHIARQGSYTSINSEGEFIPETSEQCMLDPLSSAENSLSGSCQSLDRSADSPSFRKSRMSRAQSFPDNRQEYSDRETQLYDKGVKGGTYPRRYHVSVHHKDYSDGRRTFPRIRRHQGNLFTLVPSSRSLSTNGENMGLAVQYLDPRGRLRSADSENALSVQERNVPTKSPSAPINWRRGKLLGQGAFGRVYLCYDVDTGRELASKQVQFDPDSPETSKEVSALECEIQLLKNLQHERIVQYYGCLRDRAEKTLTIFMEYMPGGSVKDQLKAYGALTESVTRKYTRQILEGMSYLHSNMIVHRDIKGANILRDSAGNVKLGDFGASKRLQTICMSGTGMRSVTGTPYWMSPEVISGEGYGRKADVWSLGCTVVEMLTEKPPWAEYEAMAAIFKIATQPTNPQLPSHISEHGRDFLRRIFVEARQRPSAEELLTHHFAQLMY
MEKK2wt confirm = raises or lowers MEK5 binding to wildtype human MEKK2, retest. binding response (% of control), % at 10 µM. AID 1892. bead flow cytometry, Alexa488-MEK5 binding to MEKK2 WT; actives lie on both sides. shares compounds with MEKK3 PB1 HTS. hit rate 2.4% among 5,900; in the data active = binding response below about 16% or above about 210%; inactive = in between
MEKK2mut confirm = signal of MEK5 binding to mutant human MEKK2, retest. shares compounds with MEKK3 PB1 HTS. bead flow cytometry, Alexa488-MEK5 binding to MEKK2 mutant. percent response, % at 10 µM. hit rate 2% among 5,900; in the data active = percent response mostly above about 71%, no sharp cut-off; inactive = mostly below about 38%;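 also: higher means compound restores mutant binding toward wildtype level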
MEKK3 confirm = MEKK3-MEK5 PB1 inhibition, single concentration confirmation | shares compounds with MEKK3 PB1 HTS | bead flow cytometry, Alexa488-MEK5 binding to MEKK3; active compounds read low | binding response (% of control), % at 10 µM | hit rate 1.8% among 5,900;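 active = binding response below 72% of control, or above a set upper limit, though filed actives all read lower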;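 also: 100% = DMSO only wells and 0% = binding blocked by excess unlabeled MEK5; lower values mean stronger disruption of MEK5 binding to MEKK3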
Active calls of the source: *; / = no result given; [ ] = remark or other dose.

SMILES	ABCG2 inh	MEKK2 mut-MEK5	WT yeast gro inh	MEKK2wt PB1 HTS	ABCB1 inh	MEKK3 PB1 HTS	MEKK2wt confirm	MEKK2mut confirm	MEKK3 confirm
Cc1nc2c3ccccc3nc(SCC(=O)c3ccc(Cl)cc3)n2n1	1.1	-1.0	13.1	100.0	0.5	129.0*	103.0	1.0	107.0
Cc1ccccc1NC(=O)c1ccc(S(=O)(=O)N(C)C)cc1	-2.2	11.0	11.3	106.0	-2.4	106.0	/	/	/
C/C(CCc1ccc2c(c1)OCO2)=N\N=C1\NC(=O)CC(C(=O)Nc2ccccc2F)S1 (stereo not drawn)	8.8	-5.0	5.4	95.0	0.7	93.0	/	/	/
CCc1nnc(NS(=O)(=O)c2ccc(N=Cc3c(C)[nH]n(-c4ccc(C)c(C)c4)c3=O)cc2)s1	-9.9	1.0	63.3*	108.0	-1.4	160.0*	97.0	-1.0	102.0
CCc1ccccc1NNC(=O)c1snnc1C	/	1.0	/	101.0	/	100.0	/	/	/
O=C(NCCOc1ccc(F)cc1)C1CCC(=O)N(CCN2CCOCC2)C1 (stereo not drawn)	/	14.0	/	102.0	/	101.0	/	/	/
FC(F)(F)c1cc(Nc2ccccc2)nc(-c2ccccn2)n1	/	9.0	/	109.0	/	103.0	/	/	/
C=CCN(C(=O)c1csnn1)C(C(=O)NC1CCCCC1)c1ccc(Cl)cc1 (stereo not drawn)	/	-3.0	/	96.0	/	98.0	/	/	/
O=[N+]([O-])c1ccc(N2CCN(c3ccccc3Cl)CC2)cn1	/	0.0	/	97.0	/	98.0	/	/	/
O=C(CCc1ccccc1)NNC(=S)Nc1ccc(F)cc1	0.7	-2.0	3.2	84.0	-0.1	70.0*[inhibitor]	101.0	-4.0	93.0
CCC1CCCCN1S(=O)(=O)c1ccc(C(=O)N(CCCN(C)C)c2nc3cc4c(cc3s2)OCO4)cc1 (stereo not drawn)	/	24.0*	/	156.0*	/	109.0	144.0	31.0	106.0
O=C(O)c1ccccc1C(=O)Nc1ccccc1	-0.4	2.0	-8.9	103.0	0.3	101.0	/	/	/
Cc1cc(C)nc(SCCC(=O)N2CCOCC2)n1	-0.2	11.0	9.1	123.0	-0.1	123.0*	99.0	-1.0	100.0
CO/N=C(\c1nonc1N)N1CCN(c2ccc([N+](=O)[O-])cc2Cl)CC1	5.1	-1.0	5.9	98.0	-1.9	100.0	/	/	/
CCOc1cc(CNCc2ccncc2)cc(Br)c1OCc1ccc(F)cc1	13.9	22.0	47.9	142.0*	1.6	108.0	128.0	22.0	112.0
CCOC(=O)C(NC(=O)Nc1ccc(Cl)cn1)(Oc1ccc(F)cc1)C(F)(F)F (stereo not drawn)	0.5	3.0	11.7	103.0	0.3	152.0*	107.0	11.0	105.0
CCCCNC(=S)NNC(=O)c1ccncc1	2.6	-16.0	-12.9	50.0	-0.1	35.0*[inhibitor]	102.0	-2.0	104.0
COc1ccc(C(=O)NCCCNC(=O)c2cnccn2)cc1Br	/	-4.0	/	98.0	/	99.0	/	/	/
O=C(Nc1ccc(Br)cc1)NC1CCCCCCC1	/	-6.0	/	100.0	/	94.0	/	/	/
CC1CN(C(=O)CSc2cn(CC(=O)N3CCOCC3)c3ccccc23)CC(C)O1 (stereo not drawn)	/	2.0	/	102.0	/	101.0	/	/	/
O=C(Cc1c[nH]c2ccccc12)NCc1cccs1	0.0	0.0	13.8	108.0	3.3	136.0*	95.0	-13.0	96.0
CC(=O)N=c1c(C#N)cc2c(=O)n3cccc(C)c3nc2n1CCCOC(C)C	/	-27.0	/	46.0*[inhibitor]	/	67.0	101.0	-7.0	98.0
CC(=O)Nc1sc(N/N=C/c2ccccc2)nc1-c1ccc(C)cc1	/	0.0	/	97.0	/	100.0	/	/	/
O=C(NCCc1ccccc1)c1cccc([N+](=O)[O-])c1	6.5	0.0	-17.6	107.0	0.7	130.0*	101.0	4.0	102.0
CCc1ccc(C(=O)NCc2ccc(Cl)cc2Cl)cc1	1.1	-2.0	3.1	100.0	0.1	99.0	/	/	/
SMILES	ABCG2 inh	MEKK2 mut-MEK5	WT yeast gro inh	MEKK2wt PB1 HTS	ABCB1 inh	MEKK3 PB1 HTS	MEKK2wt confirm	MEKK2mut confirm	MEKK3 confirm
Clc1ccc(OCCn2ccnc2)c(Cl)c1	1.3	8.0	6.3	103.0	0.5	102.0	/	/	/
COc1ccc(/C=C(\C#N)C(=O)N2COCC2(C)C)cc1	/	2.0	/	107.0	/	100.0	/	/	/
C=CCn1c(SCC(=O)NC2CCCCC2)nnc1-c1sc(N)nc1C	1.4	-13.0	5.6	3.0*[inhibitor]	0.3	3.0*[inhibitor]	97.0	2.0	104.0
Cc1nc(P(=O)(c2ccccc2)c2ccccc2)c(N2CCOCC2)o1	2.7	9.0	19.5	123.0	0.3	131.0*	91.0	-7.0	94.0
Cc1ccc(SCCC(=O)NCc2ccncc2)cc1	-2.0	-5.0	7.5	94.0	-2.6	99.0	/	/	/
CN(Cc1ccccc1)S(=O)(=O)c1ccc2c(c1)n(C)c(=O)c(=O)n2C	/	32.0	/	120.0	/	130.0*	97.0	0.0	97.0
COc1ccc(N2C(=O)/C(=C/c3cccs3)NC2=S)cc1	-11.7	0.0	10.0	104.0	-1.7	141.0*	105.0	2.0	105.0
CCc1ccc(-n2cc(-c3ccc([N+](=O)[O-])cc3)[nH]c2=S)cc1	1.4	13.0	-4.7	113.0	0.0	104.0	/	/	/
CCC(CC)c1nnc(NC(=O)C2CC(=O)N(c3ccc4c(c3)OCCO4)C2)s1 (stereo not drawn)	7.0	1.0	-0.7	110.0	0.2	135.0*	66.0	-18.0	61.0*
COc1ccc(N2CC(C(=O)Nc3nnc(SCc4ccccn4)s3)CC2=O)cc1 (stereo not drawn)	-7.0	-1.0	-11.7	99.0	-0.7	133.0*	1.0*[inhibitor]	-29.0	2.0*
COc1ccc(CNCCc2ccc(Cl)cc2)cc1OCc1ccccc1	-0.1	-83.0	82.0*	2.0*[inhibitor]	2.2	2.0*[inhibitor]	145.0	23.0	108.0
Cc1nc(C(N)=O)c(N)n1CCc1ccccc1	/	8.0	/	111.0	/	104.0	/	/	/
COc1cccc(-n2nnnc2SCC(=O)Nc2ccc(OC)cc2OC)c1	/	10.0	/	111.0	/	105.0	/	/	/
COc1cccc2c(=O)c(C/C=C(/C)Cl)c(C)[nH]c12	5.0	-8.0	19.1	88.0	0.6	79.0*[inhibitor]	104.0	5.0	102.0

Source: PubChem (several laboratories)
